Measured values from ChEMBL document CHEMBL1165965, “Synthesis and structure-activity relationships of 1,2,3,4-tetrahydropyrido[2,3-b]pyrazines as potent and selective inhibitors of the anaplastic lymphoma kinase” (Bioorg Med Chem, 2010).

How the values were obtained:
[1] = molecular target: Receptor-interacting serine/threonine-protein kinase 2 (Homo sapiens) (UniProt O43353); assay: Inhibition of RIPK2 at 1 uM
[2] = molecular target: Dual specificity mitogen-activated protein kinase kinase 1 (Homo sapiens) (UniProt Q02750); assay: Inhibition of MEK1 at 1 uM
Dual specificity mitogen-activated protein kinase kinase 1 (Homo sapiens), sequence (Q02750 whole entry): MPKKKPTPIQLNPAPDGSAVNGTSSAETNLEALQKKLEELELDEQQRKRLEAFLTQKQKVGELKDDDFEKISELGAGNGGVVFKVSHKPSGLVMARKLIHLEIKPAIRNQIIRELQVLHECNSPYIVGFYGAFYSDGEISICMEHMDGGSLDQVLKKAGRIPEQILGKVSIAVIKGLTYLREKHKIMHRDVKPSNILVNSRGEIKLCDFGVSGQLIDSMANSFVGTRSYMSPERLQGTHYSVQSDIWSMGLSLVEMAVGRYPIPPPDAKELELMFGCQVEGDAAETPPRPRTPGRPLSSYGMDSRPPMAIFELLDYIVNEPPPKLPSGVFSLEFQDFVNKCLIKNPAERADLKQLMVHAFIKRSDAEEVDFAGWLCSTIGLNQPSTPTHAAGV

[3] = molecular target: T1, Mitogen-activated protein kinase kinase kinase kinase 2 (Homo sapiens) (UniProt Q12851); assay: Inhibition of MAP4K2 at 1 uM
T1 sequence (whole entry): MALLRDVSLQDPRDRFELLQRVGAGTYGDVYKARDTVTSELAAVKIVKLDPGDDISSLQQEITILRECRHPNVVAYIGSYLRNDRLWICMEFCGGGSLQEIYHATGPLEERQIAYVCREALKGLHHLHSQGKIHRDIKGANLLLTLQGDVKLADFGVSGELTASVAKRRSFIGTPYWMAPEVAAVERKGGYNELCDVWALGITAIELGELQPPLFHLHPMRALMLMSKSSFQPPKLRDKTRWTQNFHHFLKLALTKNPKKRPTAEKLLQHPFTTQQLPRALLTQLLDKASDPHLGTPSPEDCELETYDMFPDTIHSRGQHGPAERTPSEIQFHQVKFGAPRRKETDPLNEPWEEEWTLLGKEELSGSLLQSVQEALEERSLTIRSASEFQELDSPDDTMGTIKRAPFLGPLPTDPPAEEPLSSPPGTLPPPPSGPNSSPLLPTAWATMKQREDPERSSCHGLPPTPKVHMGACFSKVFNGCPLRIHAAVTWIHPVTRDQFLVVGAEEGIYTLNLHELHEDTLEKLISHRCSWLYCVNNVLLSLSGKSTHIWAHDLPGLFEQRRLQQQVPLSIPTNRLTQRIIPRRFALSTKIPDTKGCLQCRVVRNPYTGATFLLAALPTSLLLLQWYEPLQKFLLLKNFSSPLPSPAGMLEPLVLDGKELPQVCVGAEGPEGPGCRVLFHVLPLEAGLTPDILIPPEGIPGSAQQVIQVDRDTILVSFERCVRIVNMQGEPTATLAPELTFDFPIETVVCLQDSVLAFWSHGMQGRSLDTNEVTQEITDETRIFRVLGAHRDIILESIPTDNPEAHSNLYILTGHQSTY

[4] = molecular target: T2, Serine/threonine-protein kinase ICK (Homo sapiens) (UniProt Q9UPZ9); assay: Inhibition of ICK at 1 uM
T2 sequence (whole entry): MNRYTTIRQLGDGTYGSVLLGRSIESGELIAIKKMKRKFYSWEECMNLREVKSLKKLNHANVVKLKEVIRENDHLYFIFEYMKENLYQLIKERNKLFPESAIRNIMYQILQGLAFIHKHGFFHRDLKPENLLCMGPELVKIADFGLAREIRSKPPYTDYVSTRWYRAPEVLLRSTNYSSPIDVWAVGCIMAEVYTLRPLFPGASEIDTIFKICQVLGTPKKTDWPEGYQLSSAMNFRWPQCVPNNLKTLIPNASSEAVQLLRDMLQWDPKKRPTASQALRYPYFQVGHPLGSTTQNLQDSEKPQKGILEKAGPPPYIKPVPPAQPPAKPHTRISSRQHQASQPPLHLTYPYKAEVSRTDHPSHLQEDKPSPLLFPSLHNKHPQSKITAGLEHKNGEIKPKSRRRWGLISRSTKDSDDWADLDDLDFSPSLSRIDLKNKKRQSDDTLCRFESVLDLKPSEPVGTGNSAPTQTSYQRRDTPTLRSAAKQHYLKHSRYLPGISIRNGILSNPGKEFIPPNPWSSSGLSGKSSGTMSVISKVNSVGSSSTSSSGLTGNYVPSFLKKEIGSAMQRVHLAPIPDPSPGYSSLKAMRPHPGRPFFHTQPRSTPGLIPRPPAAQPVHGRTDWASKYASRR

[5] = molecular target: Platelet-derived growth factor receptor alpha (Homo sapiens) (UniProt P16234); assay: Inhibition of PDGFRA at 1 uM
Platelet-derived growth factor receptor alpha (Homo sapiens), sequence (P16234 whole entry): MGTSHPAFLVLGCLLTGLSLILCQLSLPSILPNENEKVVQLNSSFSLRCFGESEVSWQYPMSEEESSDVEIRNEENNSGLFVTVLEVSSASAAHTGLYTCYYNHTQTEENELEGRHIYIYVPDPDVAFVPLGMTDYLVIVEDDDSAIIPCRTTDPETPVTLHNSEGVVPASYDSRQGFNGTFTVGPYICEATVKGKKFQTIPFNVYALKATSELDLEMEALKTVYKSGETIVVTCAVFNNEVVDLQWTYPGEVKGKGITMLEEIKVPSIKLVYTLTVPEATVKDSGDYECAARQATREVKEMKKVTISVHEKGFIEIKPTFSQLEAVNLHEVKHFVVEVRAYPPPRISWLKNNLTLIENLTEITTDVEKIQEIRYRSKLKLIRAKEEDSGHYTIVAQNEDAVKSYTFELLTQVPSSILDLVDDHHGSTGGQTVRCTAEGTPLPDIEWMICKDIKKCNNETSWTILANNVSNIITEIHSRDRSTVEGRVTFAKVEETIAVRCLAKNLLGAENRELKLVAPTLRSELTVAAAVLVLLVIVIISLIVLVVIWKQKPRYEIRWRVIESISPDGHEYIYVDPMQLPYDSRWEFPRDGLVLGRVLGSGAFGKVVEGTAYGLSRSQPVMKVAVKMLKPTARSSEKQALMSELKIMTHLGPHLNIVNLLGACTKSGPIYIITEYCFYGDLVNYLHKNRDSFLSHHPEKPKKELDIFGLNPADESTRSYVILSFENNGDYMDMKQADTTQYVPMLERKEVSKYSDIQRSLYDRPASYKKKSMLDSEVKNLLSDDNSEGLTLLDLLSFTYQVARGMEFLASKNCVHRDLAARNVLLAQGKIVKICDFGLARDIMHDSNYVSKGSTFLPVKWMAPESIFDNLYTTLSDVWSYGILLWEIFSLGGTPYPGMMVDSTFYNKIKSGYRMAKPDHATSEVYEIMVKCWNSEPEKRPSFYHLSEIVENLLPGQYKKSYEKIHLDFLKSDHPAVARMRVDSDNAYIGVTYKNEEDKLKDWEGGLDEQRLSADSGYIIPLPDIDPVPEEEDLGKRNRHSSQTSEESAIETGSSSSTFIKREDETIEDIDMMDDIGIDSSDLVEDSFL

[6] = test system: Tyrosine-protein kinase ABL1 (Homo sapiens), P00519 [M351T]; assay: Inhibition of ABL1 M351T mutant at 1 uM
Summary of the method: (§1)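 Ambit KINOMEscan screen at a single concentration across a 250–400 kinase panel, recorded as percent inhibition. Selectivity was expressed as S(90), the fraction of kinases inhibited >90%.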

[7] = molecular target: Aurora kinase B (Homo sapiens) (UniProt Q96GD4); assay: Inhibition of AURKB at 1 uM; summary of the method: as §1
Aurora kinase B (Homo sapiens), sequence (Q96GD4 whole entry): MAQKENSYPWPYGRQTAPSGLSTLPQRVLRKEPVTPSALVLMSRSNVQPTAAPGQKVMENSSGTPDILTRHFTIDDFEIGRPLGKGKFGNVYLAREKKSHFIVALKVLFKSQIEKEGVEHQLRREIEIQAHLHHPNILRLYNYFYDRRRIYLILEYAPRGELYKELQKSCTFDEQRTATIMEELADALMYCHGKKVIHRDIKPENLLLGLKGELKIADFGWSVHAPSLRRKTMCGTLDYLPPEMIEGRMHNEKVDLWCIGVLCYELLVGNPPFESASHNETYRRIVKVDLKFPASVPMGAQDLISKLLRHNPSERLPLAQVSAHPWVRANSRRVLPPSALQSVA

[8] = molecular target: T3, Mitogen-activated protein kinase kinase kinase 2 (Homo sapiens) (UniProt Q9Y2U5); assay: Inhibition of MAP3K2 at 1 uM
T3 sequence (whole entry): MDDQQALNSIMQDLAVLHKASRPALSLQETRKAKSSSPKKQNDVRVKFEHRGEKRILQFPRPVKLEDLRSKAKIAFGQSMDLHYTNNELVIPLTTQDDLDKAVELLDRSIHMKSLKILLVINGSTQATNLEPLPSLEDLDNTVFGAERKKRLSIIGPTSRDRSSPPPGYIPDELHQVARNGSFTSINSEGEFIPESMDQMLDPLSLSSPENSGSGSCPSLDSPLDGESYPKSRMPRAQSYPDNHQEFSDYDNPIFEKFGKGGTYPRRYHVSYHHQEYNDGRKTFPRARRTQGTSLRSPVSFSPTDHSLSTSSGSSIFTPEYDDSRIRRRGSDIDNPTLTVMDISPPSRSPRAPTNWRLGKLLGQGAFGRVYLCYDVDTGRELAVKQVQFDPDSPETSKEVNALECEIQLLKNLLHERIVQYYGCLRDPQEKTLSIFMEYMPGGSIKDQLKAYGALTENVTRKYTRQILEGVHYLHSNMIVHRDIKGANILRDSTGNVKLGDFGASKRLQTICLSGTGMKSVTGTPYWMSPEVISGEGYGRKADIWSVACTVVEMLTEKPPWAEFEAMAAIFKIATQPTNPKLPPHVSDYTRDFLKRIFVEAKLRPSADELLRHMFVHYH

[9] = molecular target: Ribosomal protein S6 kinase alpha-6 (Homo sapiens) (UniProt Q9UK32); assay: Inhibition of RPS6KA6 C-terminal domain2 at 1 uM
Ribosomal protein S6 kinase alpha-6 (Homo sapiens), sequence (Q9UK32 whole entry, the tested form may be a part): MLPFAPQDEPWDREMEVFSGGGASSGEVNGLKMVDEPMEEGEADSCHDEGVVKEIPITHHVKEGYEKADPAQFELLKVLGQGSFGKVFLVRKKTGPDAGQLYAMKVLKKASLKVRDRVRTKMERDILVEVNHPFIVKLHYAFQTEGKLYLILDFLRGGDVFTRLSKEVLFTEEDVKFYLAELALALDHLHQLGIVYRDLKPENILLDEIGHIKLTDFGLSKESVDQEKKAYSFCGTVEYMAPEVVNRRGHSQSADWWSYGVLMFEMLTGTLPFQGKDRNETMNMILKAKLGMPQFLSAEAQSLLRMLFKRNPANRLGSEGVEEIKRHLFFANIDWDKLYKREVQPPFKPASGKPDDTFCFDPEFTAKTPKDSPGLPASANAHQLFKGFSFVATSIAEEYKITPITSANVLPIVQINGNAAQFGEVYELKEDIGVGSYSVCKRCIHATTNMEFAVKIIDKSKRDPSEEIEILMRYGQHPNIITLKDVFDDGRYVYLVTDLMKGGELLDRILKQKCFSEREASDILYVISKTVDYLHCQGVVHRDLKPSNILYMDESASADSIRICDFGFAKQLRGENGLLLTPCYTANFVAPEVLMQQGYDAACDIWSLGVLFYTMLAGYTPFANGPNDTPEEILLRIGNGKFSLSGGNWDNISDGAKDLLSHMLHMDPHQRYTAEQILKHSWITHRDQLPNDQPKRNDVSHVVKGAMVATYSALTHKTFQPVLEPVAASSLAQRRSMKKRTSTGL

Receptor-interacting serine/threonine-protein kinase 2 (Homo sapiens), sequence (O43353 whole entry): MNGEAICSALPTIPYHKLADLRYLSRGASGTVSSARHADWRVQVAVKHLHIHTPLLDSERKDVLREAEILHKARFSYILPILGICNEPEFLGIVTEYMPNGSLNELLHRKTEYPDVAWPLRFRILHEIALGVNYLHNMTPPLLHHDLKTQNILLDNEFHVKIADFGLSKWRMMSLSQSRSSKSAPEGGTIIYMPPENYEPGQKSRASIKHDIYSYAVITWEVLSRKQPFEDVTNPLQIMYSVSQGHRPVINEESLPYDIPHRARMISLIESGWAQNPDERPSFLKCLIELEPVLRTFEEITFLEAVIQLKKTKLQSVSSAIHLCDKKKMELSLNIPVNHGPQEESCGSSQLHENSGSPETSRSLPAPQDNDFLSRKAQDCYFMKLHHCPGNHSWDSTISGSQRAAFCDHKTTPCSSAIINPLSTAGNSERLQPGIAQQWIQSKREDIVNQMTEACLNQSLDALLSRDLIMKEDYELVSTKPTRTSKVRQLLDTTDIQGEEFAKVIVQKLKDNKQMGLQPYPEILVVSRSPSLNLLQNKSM

inhibition [1] [%]	inhibition [2] [%]	inhibition [3] [%]	inhibition [4] [%]	inhibition [5] [%]	inhibition [6] [%]	inhibition [7] [%]	inhibition [8] [%]	inhibition [9] [%]	SMILES
< 50	< 50	< 50	< 50	< 50	< 50	< 50	74	< 50	CN1CCN(c2ccc(-c3cnc4c(c3)N(Cc3cc(Cl)ccc3C(F)(F)F)CCN4)cn2)CC1
< 50	< 50	70	< 50	< 50	71.9	< 50	< 50	< 50	CN1CCN(c2ccc(-c3cnc4c(c3)N(Cc3cc(F)ccc3F)CCN4)cn2)CC1
< 50	< 50	92	< 50	< 50	87	< 50	< 50	< 50	CN1CCN(c2ccc(-c3cnc4c(c3)N(Cc3c(F)ccc(F)c3Cl)CCN4)cn2)CC1
< 50	< 50	< 50	< 50	< 50	68	< 50	< 50	< 50	CN1CCN(c2ccc(-c3cnc4c(c3)N(Cc3cc(Cl)ccc3Cl)CCN4)cn2)CC1

The remaining lines, values behind:

SMILES	inhibition [1] [%]	inhibition [2] [%]	inhibition [3] [%]	inhibition [4] [%]	inhibition [5] [%]	inhibition [6] [%]	inhibition [7] [%]	inhibition [8] [%]	inhibition [9] [%]
O=C(O)c1ccc(-c2cnc3c(c2)N(Cc2cc(Cl)ccc2C(F)(F)F)CCN3)cc1	< 50	–	–	–	< 50	< 50	< 50	–	< 50
O=C(c1ccc(-c2cnc3c(c2)N(Cc2cc(Cl)ccc2C(F)(F)F)CCN3)cc1)N1CCC(N2CCCC2)CC1	< 50	–	–	–	< 50	< 50	< 50	–	< 50
COC1CCN(C(=O)c2ccc(-c3cnc4c(c3)N(Cc3cc(Cl)ccc3C(F)(F)F)CCN4)cc2)CC1	< 50	–	–	–	< 50	< 50	< 50	–	< 50
FC(F)(F)c1ccc(Cl)cc1CN1CCNc2ncc(-c3ccnc(N4CCNCC4)c3)cc21	< 50	< 50	70	< 50	< 50	< 50	76	93	< 50
CC(=O)N1CCN(c2cc(-c3cnc4c(c3)N(Cc3cc(Cl)ccc3C(F)(F)F)CCN4)ccn2)CC1	< 50	< 50	< 50	< 50	< 50	< 50	< 50	81	< 50
O=C(c1ccc(-c2cnc3c(c2)N(Cc2cc(Cl)ccc2C(F)(F)F)CCN3)cc1)N1CCCCC1	< 50	–	–	–	< 50	< 50	< 50	–	< 50
